Tests used:
Assay type in all cases: functional
[1] = tested on: OVCAR-8; assay: Growth inhibition of human OVCAR8 cells after 48 hrs by sulforhodamine B assay; conditions: OVCAR-8, 48 h
[2] = tested on: SK-OV-3; assay: Growth inhibition of human SKOV3 cells after 48 hrs by sulforhodamine B assay; conditions: SK-OV-3, 48 h
[3] = tested on: HCT-116; assay: Growth inhibition of human HCT116 cells after 48 hrs by sulforhodamine B assay; conditions: HCT-116, 48 h
[4] = tested on: SNB-75; assay: Growth inhibition of human SNB75 cells after 48 hrs by sulforhodamine B assay; conditions: SNB-75, 48 h
[5] = tested on: SNB-19; assay: Growth inhibition of human SNB19 cells after 48 hrs by sulforhodamine B assay; conditions: SNB-19, 48 h
[6] = tested on: PC-3; assay: Growth inhibition of human PC3 cells after 48 hrs by sulforhodamine B assay; conditions: PC-3, 48 h
[7] = tested on: SK-MEL-28; assay: Growth inhibition of human SK-MEL-28 cells after 48 hrs by sulforhodamine B assay; conditions: SK-MEL-28, 48 h
[8] = tested on: A549; assay: Growth inhibition of human A549 cells after 48 hrs by sulforhodamine B assay; conditions: A549, 48 h
[9] = tested on: MDA-MB-435; assay: Growth inhibition of human MDA-MB-435 cells after 48 hrs by sulforhodamine B assay; conditions: MDA-MB-435, 48 h
[10] = tested on: SF-295; assay: Growth inhibition of human SF295 cells after 48 hrs by sulforhodamine B assay; conditions: SF-295, 48 h
[11] = tested on: SF-539; assay: Growth inhibition of human SF539 cells after 48 hrs by sulforhodamine B assay; conditions: SF-539, 48 h
[12] = tested on: EKVX; assay: Growth inhibition of human EKVX cells after 48 hrs by sulforhodamine B assay
[13] = tested on: MCF7; assay: Growth inhibition of human MCF7 cells after 48 hrs by sulforhodamine B assay; conditions: MCF7, 48 h
[14] = tested on: DU-145; assay: Growth inhibition of human DU145 cells after 48 hrs by sulforhodamine B assay; conditions: DU-145, 48 h
[15] = tested on: NCI-H460; assay: Growth inhibition of human NCI-H460 cells after 48 hrs by sulforhodamine B assay; conditions: NCI-H460, 48 h
[16] = tested on: HL-60(TB); assay: Growth inhibition of human HL-60(TB) cells after 48 hrs by sulforhodamine B assay; conditions: HL-60, 48 h
Summary of the method: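 Run in the NCI 60 cell-line screen as the full 5-dose assay that follows initial single-dose testing; GI50 is read from the dose series.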

[17] = tested on: UO-31; assay: Growth inhibition of human UO31 cells after 48 hrs by sulforhodamine B assay; conditions: UO-31, 48 h
[18] = tested on: NCI-H23; assay: Growth inhibition of human NCI-H23 cells after 48 hrs by sulforhodamine B assay; conditions: NCI-H23, 48 h
[19] = tested on: CCRF-CEM; assay: Growth inhibition of human CCRF-CEM cells after 48 hrs by sulforhodamine B assay
[20] = tested on: K562; assay: Growth inhibition of human K562 cells after 48 hrs by sulforhodamine B assay; conditions: K562, 48 h
[21] = tested on: RPMI-8226; assay: Growth inhibition of human RPMI8226 cells after 48 hrs by sulforhodamine B assay; conditions: RPMI-8226, 48 h
[22] = tested on: SR; assay: Growth inhibition of human SR cells after 48 hrs by sulforhodamine B assay
[23] = tested on: Malme-3M; assay: Growth inhibition of human MALME-3M cells after 48 hrs by sulforhodamine B assay
[24] = tested on: UACC-257; assay: Growth inhibition of human UACC257 cells after 48 hrs by sulforhodamine B assay; conditions: UACC-257, 48 h
[25] = tested on: SF-268; assay: Growth inhibition of human SF268 cells after 48 hrs by sulforhodamine B assay; conditions: SF-268, 48 h
[26] = read-out: pLC50 (the source's name) (converted)

Molecule COc1cc(/C=C/c2cc3c(c(OC)c2)O[C@]2(C)CC[C@@H](O)C(C)(C)[C@H]2C3)cc(O)c1C/C=C(\C)CCC=C(C)C has a GI50 [1] of 5.5 µM, an LC50 [1] of 30.9 µM and a TGI ([1]; read-out: pTGI (converted)) of 13.2 µM. For the same molecule, the GI50 [2] was 3.24 µM, the LC50 [2] was over 50.1 µM and the TGI ([2]; read-out: pTGI (converted)) was 18.2 µM. It also gave a GI50 [3] of 3.24 µM, an LC50 [3] of 21.9 µM and a TGI ([3]; read-out: pTGI (converted)) of 9.77 µM. The GI50 [4] was 3.63 µM, the LC50 [4] was 30.2 µM and the TGI ([4]; read-out: pTGI (converted)) was 11.7 µM. It also gave a GI50 [5] of 3.89 µM, an LC50 [5] of 41.7 µM and a TGI ([5]; read-out: pTGI (converted)) of 14.1 µM. The GI50 [6] was 0.741 µM, the CC50 [6, 26] was 37.2 µM and the TGI ([6]; read-out: pTGI (converted)) was 10 µM. It also gave a GI50 [7] of 4.27 µM, a CC50 [7, 26] of 22.9 µM and a TGI ([7]; read-out: pTGI (converted)) of 10.7 µM. For the same molecule, the LC50 [8] was 28.2 µM, the GI50 ([8]; read-out: GI50) was 2.45 µM and the GI50 ([8]; read-out: pGI50 (converted)) was 2.45 µM. The TGI ([8]; read-out: pTGI (converted)) was 10.5 µM, the GI50 [9] was 4.27 µM and the LC50 [9] was 28.8 µM. For the same molecule, the TGI ([9]; read-out: pTGI (converted)) was 11.7 µM, the LC50 [10] was 3.89 µM and the GI50 ([10]; read-out: GI50) was 0.19 µM. It also gave a GI50 ([10]; read-out: pGI50 (converted)) of 0.186 µM, a TGI ([10]; read-out: pTGI (converted)) of 0.871 µM and a GI50 [11] of 0.155 µM. It also gave an LC50 [11] of 7.59 µM, a TGI ([11]; read-out: pTGI (converted)) of 1.1 µM and a GI50 [12] of 2.09 µM. For the same molecule, the LC50 (50% lethal concentration) [12] was 32.4 µM, the TGI ([12]; read-out: pTGI (converted)) was 10.7 µM and the GI50 [13] was 1.02 µM. The LC50 [13] was 17.4 µM, the TGI ([13]; read-out: pTGI (converted)) was 5.89 µM and the GI50 [14] was 3.8 µM. For the same molecule, the LC50 [14] was 22.9 µM, the TGI ([14]; read-out: pTGI (converted)) was 10.2 µM and the GI50 [15] was 1.32 µM. It also gave an LC50 (concentration killing 50% of cells) [15] of 16.2 µM, a TGI ([15]; read-out: pTGI (converted)) of 5.25 µM and a GI50 [16] of 1.51 µM. For the same molecule, the CC50 [16, 26] was 30.2 µM, the TGI ([16]; read-out: pTGI (converted)) was 6.61 µM and the GI50 [17] was 1.12 µM. It also gave an LC50 [17] of 21.9 µM, a TGI ([17]; read-out: pTGI (converted)) of 7.59 µM and a GI50 [18] of 5.62 µM. The LC50 [18] was 26.9 µM, the TGI ([18]; read-out: pTGI (converted)) was 12.3 µM and the GI50 [19] was 1.41 µM. It also gave an LC50 [19] of over 50.1 µM, a TGI ([19]; read-out: pTGI (converted)) of 13.8 µM and a GI50 [20] of 1.2 µM. The LC50 [20] was 22.9 µM, the TGI ([20]; read-out: pTGI (converted)) was 4.07 µM and the GI50 [21] was 0.178 µM. The LC50 [21] was over 50.1 µM, the TGI ([21]; read-out: pTGI (converted)) was 1.55 µM and the GI50 [22] was 1.02 µM. The LC50 [22] was 22.4 µM, the TGI ([22]; read-out: pTGI (converted)) was 3.16 µM and the GI50 [23] was 5.13 µM. The LC50 [23] was 36.3 µM, the TGI ([23]; read-out: pTGI (converted)) was 13.5 µM and the GI50 [24] was 6.76 µM. The LC50 [24] was 29.5 µM, the TGI ([24]; read-out: pTGI (converted)) was 14.1 µM and the GI50 [25] was 2.45 µM. For the same molecule, the LC50 [25] was 21.4 µM and the TGI ([25]; read-out: pTGI (converted)) was 9.33 µM.

Reference: ChEMBL document CHEMBL1926642, “Relevance of the C-5 position to schweinfurthin induced cytotoxicity” (2011)
